{
  "source": "ChEMBL document CHEMBL1144825",
  "about": "“A different molecular mechanism underlying antimicrobial and hemolytic actions of temporins A and L” (J Med Chem, 2008)",
  "key": {"Pseudomonas aeruginosa": {"tested_on": "Pseudomonas aeruginosa", "experiment": "Antimicrobial activity against Pseudomonas aeruginosa ATCC 15692 after 18 to 20 hrs by microbroth dilution method", "assay_type": "functional", "method_in_brief": "(§1)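 Microbroth dilution per NCCLS (2001): midlog-phase bacteria at 2 × 10^6 CFU/mL in Mueller-Hinton medium mixed 1:1 with MH broth containing peptide in serial 2-fold dilutions (20% ethanol), range 0.75-24 µM. Incubated 18–20 h at 37 °C; growth read as absorbance at 600 nm. MIC taken as the lowest peptide concentration giving 100% growth inhibition.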"}, "Priestia megaterium": {"tested_on": "Priestia megaterium", "experiment": "Antimicrobial activity against Bacillus megaterium Bm11 after 18 to 20 hrs by micro-broth dilution method", "assay_type": "functional", "method_in_brief": "as §1"}, "Staphylococcus aureus [1]": {"tested_on": "Staphylococcus aureus", "experiment": "Antimicrobial activity against Staphylococcus aureus ATCC 25923 after 18 to 20 hrs by micro-broth dilution method", "assay_type": "functional", "method_in_brief": "as §1"}, "Saccharomyces": {"tested_on": "Saccharomyces", "experiment": "Antimicrobial activity against Saccharomyces pombe after 18 to 20 hrs by micro-broth dilution method", "assay_type": "functional", "method_in_brief": "(§2)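 Yeasts tested by NCCLS (2001) microbroth dilution in Winge medium: cells mixed 1:1 with medium containing peptide in serial 2-fold dilutions (20% ethanol), range 0.75-24 µM. Incubated 18–20 h at 30 °C; absorbance read at 600 nm. MIC defined as the peptide concentration giving 100% growth inhibition.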"}, "[2]": {"experiment": "Toxicity assessed as hemolytic activity in human erythrocytes at 24 uM after 30 mins", "assay_type": "cell-based, Erythrocyte", "conditions": "read-out: Activity", "method_in_brief": "(§3)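 Human erythrocyte suspension in 0.9% (w/v) NaCl incubated 30 min at 37 °C with gentle mixing alongside serial 2-fold peptide dilutions (peptide dissolved in 20% ethanol). After centrifugation, supernatant absorbance read at 415 nm. Complete lysis reference obtained by suspending erythrocytes in distilled water.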"}, "[3]": {"tested_on": "Yersinia pseudotuberculosis", "experiment": "Antimicrobial activity against Yersinia pseudotuberculosis YP3 after 18 to 20 hrs by micro-broth dilution method", "assay_type": "functional", "method_in_brief": "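Microbroth dilution per NCCLS (2001). Mid-log bacteria at 2 × 10^6 CFU/mL in Mueller-Hinton broth are mixed 1:1 with MH broth holding serial 2-fold peptide dilutions in 20% ethanol, range 0.75-24 µM. Plates are incubated 18–20 h at 37 °C and growth is read as A600. MIC is the lowest concentration giving 100% growth inhibition.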"}, "[4]": {"experiment": "Toxicity assessed as hemolytic activity in human erythrocytes at 3 uM after 30 mins", "assay_type": "cell-based, Erythrocyte", "conditions": "read-out: Activity", "method_in_brief": "as §3"}, "[5]": {"experiment": "Toxicity assessed as hemolytic activity in human erythrocytes at 12 uM after 30 mins", "assay_type": "cell-based, Erythrocyte", "conditions": "read-out: Activity", "method_in_brief": "as §3"}, "[6]": {"tested_on": "Staphylococcus epidermidis", "experiment": "Antimicrobial activity against Staphylococcus epidermidis ATCC 12228 after 18 to 20 hrs by micro-broth dilution method", "assay_type": "functional", "method_in_brief": "as §1"}, "[7]": {"experiment": "Toxicity assessed as hemolytic activity in human erythrocytes at 6 uM after 30 mins", "assay_type": "cell-based, Erythrocyte", "conditions": "read-out: Activity", "method_in_brief": "as §3"}, "Candida albicans": {"tested_on": "Candida albicans", "experiment": "Antimicrobial activity against Candida albicans ATCC 10231 after 18 to 20 hrs by micro-broth dilution method", "assay_type": "functional", "method_in_brief": "as §2"}, "Escherichia coli": {"tested_on": "Escherichia coli", "experiment": "Antimicrobial activity against Escherichia coli D21 after 18 to 20 hrs by micro-broth dilution method", "assay_type": "functional", "method_in_brief": "as §1"}, "[8]": {"experiment": "Antimicrobial activity against […] faecalis ATCC 29212 after 18 to 20 hrs by microbroth dilution method", "assay_type": "functional", "method_in_brief": "as §1"}, "Staphylococcus aureus [9]": {"tested_on": "Staphylococcus aureus", "experiment": "Antimicrobial activity against Staphylococcus aureus Cowan 1 after 18 to 20 hrs by micro-broth dilution method", "assay_type": "functional", "method_in_brief": "as §1"}, "Staphylococcus capitis": {"tested_on": "Staphylococcus capitis", "experiment": "Antimicrobial activity against Staphylococcus capitis after 18 to 20 hrs by micro-broth dilution method", "assay_type": "functional", "method_in_brief": "as §1"}, "Pseudomonas syringae": {"tested_on": "Pseudomonas syringae", "experiment": "Antimicrobial activity against Pseudomonas syringae pv tabaci after 18 to 20 hrs by micro-broth dilution method", "assay_type": "functional", "method_in_brief": "as §1"}, "Saccharomyces cerevisiae": {"tested_on": "Saccharomyces cerevisiae", "experiment": "Antimicrobial activity against Saccharomyces cerevisiae after 18 to 20 hrs by micro-broth dilution method", "assay_type": "functional", "method_in_brief": "as §2"}, "Streptococcus pyogenes": {"tested_on": "Streptococcus pyogenes", "experiment": "Antimicrobial activity against Streptococcus pyrogenes ATCC 21547 after 18 to 20 hrs by micro-broth dilution method", "assay_type": "functional", "method_in_brief": "as §1"}},
  "data": [
    {"substance": "H-FVPWFSKFLGRIL-NH2", "values": [
      {"measurement": "MIC", "setting": "Pseudomonas aeruginosa", "value": 24, "unit": "µM"},
      {"measurement": "MIC", "setting": "Priestia megaterium", "value": 1.5, "unit": "µM"},
      {"measurement": "MIC", "setting": "Staphylococcus aureus [1]", "value": 3, "unit": "µM"},
      {"measurement": "MIC", "setting": "Saccharomyces", "value": 3, "unit": "µM"},
      {"measurement": "hemolysis at 0.5 h, 24 µM", "setting": "[2]", "value": 92, "unit": "%"},
      {"measurement": "MIC", "setting": "[3]", "value": 3, "unit": "µM"},
      {"measurement": "hemolysis at 0.5 h, 3 µM", "setting": "[4]", "value": 6, "unit": "%"},
      {"measurement": "hemolysis at 0.5 h, 12 µM", "setting": "[5]", "value": 42, "unit": "%"},
      {"measurement": "MIC", "setting": "[6]", "value": 1.5, "unit": "µM"},
      {"measurement": "hemolysis at 0.5 h, 6 µM", "setting": "[7]", "value": 10, "unit": "%"},
      {"measurement": "MIC", "setting": "Candida albicans", "value": 6, "unit": "µM"},
      {"measurement": "MIC", "setting": "Escherichia coli", "value": 12, "unit": "µM"},
      {"measurement": "MIC", "setting": "[8]", "value": 6, "unit": "µM"},
      {"measurement": "MIC", "setting": "Staphylococcus aureus [9]", "value": 1.5, "unit": "µM"},
      {"measurement": "MIC", "setting": "Staphylococcus capitis", "value": 1.5, "unit": "µM"},
      {"measurement": "MIC", "setting": "Pseudomonas syringae", "value": 6, "unit": "µM"},
      {"measurement": "MIC", "setting": "Saccharomyces cerevisiae", "value": 6, "unit": "µM"},
      {"measurement": "MIC", "setting": "Streptococcus pyogenes", "value": 6, "unit": "µM"}
    ]},
    {"substance": "H-FVQWFSKFLGRIL-NH2 [TEMPORIN L]", "values": [
      {"measurement": "MIC", "setting": "Pseudomonas aeruginosa", "value": 24, "unit": "µM"},
      {"measurement": "MIC", "setting": "Priestia megaterium", "value": 1.5, "unit": "µM"},
      {"measurement": "MIC", "setting": "Staphylococcus aureus [1]", "value": 3, "unit": "µM"},
      {"measurement": "MIC", "setting": "Saccharomyces", "value": 6, "unit": "µM"},
      {"measurement": "hemolysis at 0.5 h, 24 µM", "setting": "[2]", "value": 94, "unit": "%"},
      {"measurement": "MIC", "setting": "[3]", "value": 3, "unit": "µM"},
      {"measurement": "hemolysis at 0.5 h, 3 µM", "setting": "[4]", "value": 13, "unit": "%"},
      {"measurement": "hemolysis at 0.5 h, 12 µM", "setting": "[5]", "value": 92, "unit": "%"},
      {"measurement": "MIC", "setting": "[6]", "value": 3, "unit": "µM"},
      {"measurement": "hemolysis at 0.5 h, 6 µM", "setting": "[7]", "value": 48, "unit": "%"},
      {"measurement": "MIC", "setting": "Candida albicans", "value": 12, "unit": "µM"},
      {"measurement": "MIC", "setting": "Escherichia coli", "value": 12, "unit": "µM"},
      {"measurement": "MIC", "setting": "[8]", "value": 6, "unit": "µM"},
      {"measurement": "MIC", "setting": "Staphylococcus aureus [9]", "value": 3, "unit": "µM"},
      {"measurement": "MIC", "setting": "Staphylococcus capitis", "value": 1.5, "unit": "µM"},
      {"measurement": "MIC", "setting": "Pseudomonas syringae", "value": 6, "unit": "µM"},
      {"measurement": "MIC", "setting": "Saccharomyces cerevisiae", "value": 6, "unit": "µM"},
      {"measurement": "MIC", "setting": "Streptococcus pyogenes", "value": 6, "unit": "µM"}
    ]},
    {"substance": "H-FLPLIGRVLSGIL-NH2 [TEMPORIN A]", "values": [
      {"measurement": "MIC", "setting": "Pseudomonas aeruginosa", "value": "> 24", "unit": "µM"},
      {"measurement": "MIC", "setting": "Priestia megaterium", "value": 1.5, "unit": "µM"},
      {"measurement": "MIC", "setting": "Staphylococcus aureus [1]", "value": 3, "unit": "µM"},
      {"measurement": "MIC", "setting": "Saccharomyces", "value": 3, "unit": "µM"},
      {"measurement": "hemolysis at 0.5 h, 24 µM", "setting": "[2]", "value": 28, "unit": "%"},
      {"measurement": "MIC", "setting": "[3]", "value": 12, "unit": "µM"},
      {"measurement": "hemolysis at 0.5 h, 3 µM", "setting": "[4]", "value": 3, "unit": "%"},
      {"measurement": "hemolysis at 0.5 h, 12 µM", "setting": "[5]", "value": 6, "unit": "%"},
      {"measurement": "MIC", "setting": "[6]", "value": 3, "unit": "µM"},
      {"measurement": "hemolysis at 0.5 h, 6 µM", "setting": "[7]", "value": 4.5, "unit": "%"},
      {"measurement": "MIC", "setting": "Candida albicans", "value": 12, "unit": "µM"},
      {"measurement": "MIC", "setting": "Escherichia coli", "value": "> 24", "unit": "µM"},
      {"measurement": "MIC", "setting": "[8]", "value": 12, "unit": "µM"},
      {"measurement": "MIC", "setting": "Staphylococcus aureus [9]", "value": 1.5, "unit": "µM"},
      {"measurement": "MIC", "setting": "Staphylococcus capitis", "value": 1.5, "unit": "µM"},
      {"measurement": "MIC", "setting": "Pseudomonas syringae", "value": "> 24", "unit": "µM"},
      {"measurement": "MIC", "setting": "Saccharomyces cerevisiae", "value": 6, "unit": "µM"},
      {"measurement": "MIC", "setting": "Streptococcus pyogenes", "value": 12, "unit": "µM"}
    ]},
    {"substance": "H-FLQLIGRVLSGIL-NH2 [GLN-TA, TEMPORIN A]", "values": [
      {"measurement": "MIC", "setting": "Pseudomonas aeruginosa", "value": "> 24", "unit": "µM"},
      {"measurement": "MIC", "setting": "Priestia megaterium", "value": 0.75, "unit": "µM"},
      {"measurement": "MIC", "setting": "Staphylococcus aureus [1]", "value": 1.5, "unit": "µM"},
      {"measurement": "MIC", "setting": "Saccharomyces", "value": 3, "unit": "µM"},
      {"measurement": "hemolysis at 0.5 h, 24 µM", "setting": "[2]", "value": 92, "unit": "%"},
      {"measurement": "MIC", "setting": "[3]", "value": 6, "unit": "µM"},
      {"measurement": "hemolysis at 0.5 h, 3 µM", "setting": "[4]", "value": 9, "unit": "%"},
      {"measurement": "hemolysis at 0.5 h, 12 µM", "setting": "[5]", "value": 70, "unit": "%"},
      {"measurement": "MIC", "setting": "[6]", "value": 1.5, "unit": "µM"},
      {"measurement": "hemolysis at 0.5 h, 6 µM", "setting": "[7]", "value": 18, "unit": "%"},
      {"measurement": "MIC", "setting": "Candida albicans", "value": 6, "unit": "µM"},
      {"measurement": "MIC", "setting": "Escherichia coli", "value": "> 24", "unit": "µM"},
      {"measurement": "MIC", "setting": "[8]", "value": 6, "unit": "µM"},
      {"measurement": "MIC", "setting": "Staphylococcus aureus [9]", "value": 1.5, "unit": "µM"},
      {"measurement": "MIC", "setting": "Staphylococcus capitis", "value": 1.5, "unit": "µM"},
      {"measurement": "MIC", "setting": "Pseudomonas syringae", "value": "> 24", "unit": "µM"},
      {"measurement": "MIC", "setting": "Saccharomyces cerevisiae", "value": 6, "unit": "µM"},
      {"measurement": "MIC", "setting": "Streptococcus pyogenes", "value": 6, "unit": "µM"}
    ]}
  ]
}
